Tests used:
[1] = melting temperature; fluorescence melt of hairpins on a sequencing array, two-state fit, raised by 9.35 °C to match UV melts; conditions: sodium 0.088 M
In short: (§1)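 Folding enthalpy and melting temperature come from bootstrapped two-state fits to Cy3 fluorescence of library hairpins carrying annealed Cy3 and quencher oligos on a sequenced MiSeq flow cell. Imaging was done in 50 mM Na-HEPES pH 8.0, 25 mM NaCl, stepping by 2.5 °C up to 60 °C, and signals were normalised to pre-quench Cy3 and to control constructs. Results of four replicates were combined by inverse variance, and fitted temperatures were raised by 9.35 °C to match UV melts.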

[2] = folding enthalpy; higher = less favourable; fluorescence melt of hairpins on a sequencing array, two-state fit; conditions: sodium 0.088 M
In short: as §1

Row | Sequence | Tm [1] [°C] | folding enthalpy [2] [kcal/mol]
1 | GTACATCGAAAGATATAC (((.(((....))).))) | 29.6 | -16
2 | GTACATGGAAACATGTAC (((((((....))))))) | 55.7 | -51.6
3 | GTACCACCGAAAGGTTAC (((..(((....)))))) | 21.6 | -11.5
4 | GTACCACGAAAGTGCTAC (((.(((....))).))) | 33.6 | -13.7
5 | GTACCAGGAAACTGGTAC (((((((....))))))) | 62.2 | -40.4
6 | GTACCCCGAAAGGGTTAC (((.(((....))).))) | 41.8 | -19.6
7 | GTACCCGAAAGGGGTTAC ((((((....)))..))) | 35.2 | -10.1
8 | GTACCCGAAAGGGTCTAC ((((((....)))..))) | 42.2 | -10.7
9 | GTACCCGAAAGGGTGTAC ((((((....)))..))) | 40.3 | -10.1
10 | GTACCCGAAAGGGTTTAC ((((((....)))..))) | 33 | -8.12
11 | GTACCCGGAAACAGGTAC (((((.(....).))))) | 39.4 | -25.7
12 | GTACCGCGAAAGCGTAC (((.(((....)))))) | 51.1 | -14.1
13 | GTACCGCGAAAGCGTTAC (((.(((....))).))) | 42.9 | -21
14 | GTACCGGGAAACCAGTAC ((((.((....)).)))) | 38.4 | -23.5
15 | GTACCGGGAAACCGGCAC ((.((((....)))).)) | 47.9 | -17.7
16 | GTACCGGGAAACTGGTGC (.(((.(....).))).) | 42.4 | -25.9
17 | GTACCTCGAAAGAGTTAC (((.(((....))).))) | 35.3 | -27.9
18 | GTACCTGAAAAGGTAC ((((((....)))))) | 60 | -31.6
19 | GTACCTGGAAACAGATAC (((.(((....))).))) | 32.7 | -18.8
20 | GTACGACGAAAGTCTAC (((.(((....)))))) | 37.2 | -19.7
21 | GTACGAGGAAACTCGCAC ((.((((....)))).)) | 42.4 | -19.8
22 | GTACGAGGAAACTCGTAC (((((((....))))))) | 61.9 | -36.4
23 | GTACGAGGAAACTCGTGC (.(((((....))))).) | 52 | -39.2

Row | Sequence | Tm [1] [°C] | folding enthalpy [2] [kcal/mol]
24 | GTACGCACGAAAGTGTAC (((..(((....)))))) | 36.4 | -15.6
25 | GTACGCGAAAGCGACTAC ((((((....)))..))) | 41.9 | -11.9
26 | GTACGCGAAAGCGGATAC ((((((....)))..))) | 37.1 | -10.3
27 | GTACGCGAAAGCGGGTAC ((((((....)))..))) | 38.7 | -10.6
28 | GTACGCGGAAACGCGCAC ((.((((....)))).)) | 52.9 | -14
29 | GTACGCGGAAACGCGTGC (.(((((....))))).) | 60.9 | -15.4
30 | GTACGCTCGAAAGAGTAC (((..(((....)))))) | 34.1 | -21.8
31 | GTACGGCGAAAGCCATAC (((.(((....))).))) | 42.1 | -17.7
32 | GTACGGCGAAAGCCTTAC (((.(((....))).))) | 43.2 | -19.3
33 | GTACGGGGAAACCCGTAC (((((((....))))))) | 67.3 | -41.9
34 | GTACGGGGAAACCCGTGC (.(((((....))))).) | 55.6 | -26.9
35 | GTACGTGGAAACACGTGC (.(((((....))))).) | 54.2 | -28
36 | GTACGTGGAAACATGTGC (.((.((....)).)).) | 36.5 | -24.4
37 | GTACTACGAAAGTACTAC (((.(((....))).))) | 38.6 | -17.8
38 | GTACTACGAAAGTATTAC (((.(((....))).))) | 32.8 | -23.5
39 | GTACTAGGAAACCAGTAC (((((.(....).))))) | 36 | -26.9
40 | GTACTAGGAAACTAGTAC (((((((....))))))) | 52.3 | -40.1
41 | GTACTCCGAAAGGAATAC (((.(((....))).))) | 37.7 | -26
42 | GTACTCCGAAAGGATTAC (((.(((....))).))) | 37.6 | -29.8
43 | GTACTCGAAAGAGGGTAC ((((((....)))..))) | 33.7 | -14.2
44 | GTACTCGGAAACGAGCAC ((.((((....)))).)) | 48.6 | -19.3
45 | GTACTCGGAAACGAGTAC (((((((....))))))) | 63 | -37.7
46 | GTACTCGGAAACGGGTAC ((((.((....)).)))) | 50.6 | -42.6

Row | Sequence | Tm [1] [°C] | folding enthalpy [2] [kcal/mol]
47 | GTACTGGAAACAGTAC ((((((....)))))) | 54.7 | -36
48 | GTACTGGGAAACTAGTAC (((((.(....).))))) | 42.2 | -36.8
49 | GTACTTCGAAAGAAATAC (((.(((....))).))) | 29.3 | -17.1
50 | GTACTTCGAAAGAATAC (((.(((....)))))) | 25.9 | -7.86
51 | GTACTTGAAAAAGTAC ((((((....)))))) | 48.6 | -32.7
52 | GTACTTGGAAACAGGTAC ((((.((....)).)))) | 40.1 | -32.4
53 | GTAGAACGAAAGTTTAC (((.(((....)))))) | 27.4 | -9.99
54 | GTAGAACGAAAGTTTTAC (((.(((....))).))) | 40.2 | -30.6
55 | GTAGAAGAAATTCTAC ((((((....)))))) | 39.4 | -26.5
56 | GTAGAATCGAAAGATTAC (((..(((....)))))) | 27.3 | -11
57 | GTAGACGAAAGTCTCTAC ((((((....)))..))) | 34.9 | -11.6
58 | GTAGACGGAAACGTCTAC (((((((....))))))) | 61.3 | -50.1
59 | GTAGACTCGAAAGAGTAC (((..(((....)))))) | 31.2 | -13.9
60 | GTAGAGCGAAAGCTGTAC (((.(((....))).))) | 50.9 | -25.2
61 | GTAGAGGCGAAAGCCTAC (((..(((....)))))) | 38 | -8.81
62 | GTAGATCGAAAGATATAC (((.(((....))).))) | 42.3 | -32.4
63 | GTAGATCGAAAGATTAC (((.(((....)))))) | 29.3 | -13.5
64 | GTAGATGCGAAAGCATAC (((..(((....)))))) | 31.1 | -11.9
65 | GTAGATGGAAACATCCAC ((.((((....)))).)) | 30.4 | -16.9
66 | GTAGATGGAAACATTTAC (((.(((....))).))) | 32.1 | -17.3
67 | GTAGATGGAAACGTCTAC (((((.(....).))))) | 43.6 | -31.3
68 | GTAGCAGGAAACTGCTAC (((((((....))))))) | 66.2 | -32.7
69 | GTAGCCGAAAGGCATAC ((((((....))).))) | 43.5 | -11.9

Row | Sequence | Tm [1] [°C] | folding enthalpy [2] [kcal/mol]
70 | GTAGCCGAAAGGCATTAC ((((((....)))..))) | 27 | -7.48
71 | GTAGCCGAAAGGCCATAC ((((((....)))..))) | 22.3 | -8.17
72 | GTAGCCGAAAGGCCTTAC ((((((....)))..))) | 33.5 | -9.41
73 | GTAGCCGAAAGGCGATAC ((((((....)))..))) | 41.3 | -9.43
74 | GTAGCCGAAAGGCTCTAC ((((((....)))..))) | 38.6 | -8.79
75 | GTAGCCGGAAACAGCTAC (((((.(....).))))) | 43.4 | -22.2
76 | GTAGCCGGAAACGGCCAC ((.((((....)))).)) | 39.5 | -10.2
77 | GTAGCCGGAAACGGTTGC (.(.(((....))).).) | 36.4 | -15.2
78 | GTAGCGAAAGCTAC (((((....))))) | 68.7 | -25.8
79 | GTAGCGCCGAAAGGCTAC (((..(((....)))))) | 36.3 | -12.4
80 | GTAGCGCGAAAGCGATAC (((.(((....))).))) | 68 | -24.1
81 | GTAGCGGGAAACCACTAC ((((.((....)).)))) | 42.2 | -34.1
82 | GTAGCTCGAAAGAGTAC (((.(((....)))))) | 36.2 | -18.3
83 | GTAGGACGAAAGTCATAC (((.(((....))).))) | 52.5 | -28.1
84 | GTAGGCCGAAAGGCGTAC (((.(((....))).))) | 62.4 | -26.5
85 | GTAGGCCGAAAGGCTAC (((.(((....)))))) | 50.6 | -15.1
86 | GTAGGCGAAAGCCCGTAC ((((((....)))..))) | 31.1 | -8.97
87 | GTAGGCGAAAGCCGCTAC ((((((....)))..))) | 43.4 | -8.76
88 | GTAGGCGAAAGCCTTTAC ((((((....)))..))) | 24.7 | -8.65
89 | GTAGGCGGAAACGCCCAC ((.((((....)))).)) | 41.1 | -10.2
90 | GTAGGGACGAAAGTCTAC (((..(((....)))))) | 30 | -12
91 | GTAGGGCCGAAAGGCTAC (((..(((....)))))) | 35 | -9.3

Reference: the array DNA melting data of Ke et al. (doi:10.1101/2024.01.08.574731)
